According to article PMC3517974 (ChemMedChem, 2009):

Assays:
[1] = type: in vitro ADME, rat; settings: for log kplasma: hydrolysis constant in rat plasma
[2] = In vitro stability in rat liver S9 fraction with NADPH-regenerating system; type: in vitro ADME; settings: for log kS9: hydrolysis constant in rat liver S9 fraction
How it was run: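 S9 came from male Wistar rat liver (250–300 g), perfused with ice-cold 0.15 M KCl, homogenized 20% w/v in 0.01 M PBS pH 7.4, and spun at 9,000g. It was preincubated 5 min at 37 °C with NADPH-regenerating system (2 mM NADP+, 10 mM G6P, 0.4 U/mL G6PDH, 5 mM MgCl2), 2 mg/mL protein. Test compound was added at 1 µM (1% DMSO). Aliquots were acetonitrile-quenched and analyzed by RP-HPLC; t1/2 from pseudo-first-order constants, mean±SD of three.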

SMILES	log kplasma [1]	log kS9 [2]	half-life at 1 μM ([2]; male, Wistar, rat, liver S9 fraction, pH 7.4, half-life in rat liver S9 fraction, in vitro oxidative metabolism) [h]	stability in rat liver S9 relative to regio isomer 1 [2] [fold]	t1/2,inhib in rat plasma ([1]; coincubation with esterase inhibitor paraoxon 1 mM) [h]
NC(=O)c1cccc(-c2cccc(OC(=O)NC3CCCCC3)c2)c1 [Compound 9, cyclohexylcarbamic acid 3′-carbamoylbiphenyl-3-yl ester]	−1.68	−1.93	~1		
O=C(NC1CCCCC1)Oc1ccc2ccccc2c1 [Compound 13, Cyclohexylcarbamic acid naphthalen-2-yl ester]	−1.57	−0.86			
O=C(NC1CCCCC1)Oc1ccc(-c2ccccc2)cc1 [Compound 12, Cyclohexylcarbamic acid biphenyl-4-yl ester]	−1.50	−1.44		3	
CCCCNC(=O)Oc1ccc(OCc2ccccc2)cc1 [Compound 8, n-Butylcarbamic acid 4-benzyloxyphenyl ester]	−2.68	−1.00			
O=C(NC1CCCCC1)Oc1cccc(-c2ccccc2)c1 [Compound 1]	−1.79	−0.94			2.38
